These molecules were tested against Apoptosis regulator Bcl-2 (Homo sapiens, UniProt P10415) (assay: Displacement of fluorescently-tagged BH3 peptide from Bcl-2 by chemiluminescent nitrogen detection method).
Outline: (§1)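 Solution-phase competition binding in HTS format. Inhibitors compete with a fluorescently tagged BH3 peptide for Bcl-2 or Bcl-xL. Library compounds were first screened at one fixed concentration. Hits exceeding three standard deviations above assay error were then run in a multi-point dilution series, and Ki values were derived from that series.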

Sequence of Apoptosis regulator Bcl-2 (P10415 whole entry): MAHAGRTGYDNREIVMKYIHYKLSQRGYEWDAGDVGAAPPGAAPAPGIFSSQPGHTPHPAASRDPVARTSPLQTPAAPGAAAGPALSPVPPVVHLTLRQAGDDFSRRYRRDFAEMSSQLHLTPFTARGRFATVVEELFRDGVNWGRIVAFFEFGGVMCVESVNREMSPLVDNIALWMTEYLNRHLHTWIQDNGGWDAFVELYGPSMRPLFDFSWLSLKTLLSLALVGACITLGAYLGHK

SMILES	Ki [µM]
O=C(NCCN1CCCCC1)[C@H]1[C@H](CO)[C@H]2Cn3c(cccc3=O)[C@@H]1N2c1nc(-c2ccc(Cl)cc2)c(-c2ccccc2)s1	1.5
O=C(NCCCN1CCCC1)[C@@H]1[C@@H](CO)[C@@H]2Cn3c(cccc3=O)[C@H]1N2c1nc(-c2ccc(Cl)cc2)c(-c2ccccc2)s1	3
COCCNC(=O)[C@@H]1[C@@H](CO)[C@@H]2Cn3c(cccc3=O)[C@H]1N2c1nc(-c2ccc(Cl)cc2)c(-c2ccccc2)s1	4.3
O=C(NCCCN1CCCC1)[C@H]1[C@H](CO)[C@H]2Cn3c(cccc3=O)[C@@H]1N2c1nc(-c2ccc(Cl)cc2)c(-c2ccccc2)s1	1.6
CN(C)CCNC(=O)[C@@H]1[C@@H](CO)[C@@H]2Cn3c(cccc3=O)[C@H]1N2c1nc(-c2ccc(Cl)cc2)c(-c2ccccc2)s1	2
COCCNC(=O)[C@H]1[C@H](CO)[C@H]2Cn3c(cccc3=O)[C@@H]1N2c1nc(-c2ccc(Cl)cc2)c(-c2ccccc2)s1	14
CN(C)CCNC(=O)[C@H]1[C@H](CO)[C@H]2Cn3c(cccc3=O)[C@@H]1N2c1nc(-c2ccc(Cl)cc2)c(-c2ccccc2)s1	1.3

Now from value to molecule:

Ki [µM]	SMILES
2.2	O=C([C@@H]1[C@@H](CO)[C@@H]2Cn3c(cccc3=O)[C@@H]2N1Cc1ccc(Cl)c(Cl)c1)N1CCC(c2ccc(F)cc2)CC1
2.5	O=C(NCCN1CCCCC1)[C@@H]1[C@@H](CO)[C@@H]2Cn3c(cccc3=O)[C@H]1N2c1nc(-c2ccc(Cl)cc2)c(-c2ccccc2)s1
7.8	O=C(N[C@@H]1CCN(Cc2ccccc2)C1)[C@H]1[C@H](CO)[C@H]2Cn3c(cccc3=O)[C@H]2N1CC1CCCCC1
5.4	O=C(NC1Cc2ccccc2C1)[C@H]1[C@H](CO)[C@H]2Cn3c(cccc3=O)[C@H]2N1CC1CCCCC1
8.4	O=C(NCc1ccc(Oc2ccccc2)cc1)[C@H]1[C@H](CO)[C@H]2Cn3c(cccc3=O)[C@H]2N1CC1CCCCC1
6.8	O=C([C@@H]1[C@@H](CO)[C@@H]2Cn3c(cccc3=O)[C@@H]2N1Cc1ccc(Oc2ccccc2)cc1)N1CCC(c2ccc(F)cc2)CC1
5.2	O=C([C@@H]1[C@@H](CO)[C@@H]2Cn3c(cccc3=O)[C@@H]2N1Cc1ccc(Oc2ccccc2)cc1)N1CCC(Cc2ccccc2)CC1
4.1	O=C(N[C@H]1CCN(Cc2ccccc2)C1)[C@H]1[C@H](CO)[C@H]2Cn3c(cccc3=O)[C@H]2N1CC1CCCCC1
1.2	O=C([C@@H]1[C@@H](CO)[C@@H]2Cn3c(cccc3=O)[C@@H]2N1Cc1ccc(Cl)c(Cl)c1)N1CCC(Cc2ccccc2)CC1

What follows are molecules tested against Bcl-2-like protein 1 (Homo sapiens, UniProt Q07817) (assay: Displacement of fluorescently-tagged BH3 peptide from Bcl-XL by chemiluminescent nitrogen detection method).
Sequence of Bcl-2-like protein 1 (Q07817 whole entry): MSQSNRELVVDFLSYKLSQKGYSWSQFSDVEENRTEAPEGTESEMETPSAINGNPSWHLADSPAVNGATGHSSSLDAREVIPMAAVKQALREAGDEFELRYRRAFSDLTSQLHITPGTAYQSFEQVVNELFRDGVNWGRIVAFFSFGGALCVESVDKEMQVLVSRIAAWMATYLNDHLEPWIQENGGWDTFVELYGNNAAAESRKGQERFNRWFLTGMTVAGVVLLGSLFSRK
Outline: as §1

SMILES	Ki [µM]
O=C(NCCN1CCCCC1)[C@H]1[C@H](CO)[C@H]2Cn3c(cccc3=O)[C@@H]1N2c1nc(-c2ccc(Cl)cc2)c(-c2ccccc2)s1	11
O=C(NCCCN1CCCC1)[C@@H]1[C@@H](CO)[C@@H]2Cn3c(cccc3=O)[C@H]1N2c1nc(-c2ccc(Cl)cc2)c(-c2ccccc2)s1	5.7
COCCNC(=O)[C@@H]1[C@@H](CO)[C@@H]2Cn3c(cccc3=O)[C@H]1N2c1nc(-c2ccc(Cl)cc2)c(-c2ccccc2)s1	> 100
O=C(NCCCN1CCCC1)[C@H]1[C@H](CO)[C@H]2Cn3c(cccc3=O)[C@@H]1N2c1nc(-c2ccc(Cl)cc2)c(-c2ccccc2)s1	7.8
CN(C)CCNC(=O)[C@@H]1[C@@H](CO)[C@@H]2Cn3c(cccc3=O)[C@H]1N2c1nc(-c2ccc(Cl)cc2)c(-c2ccccc2)s1	5.7
COCCNC(=O)[C@H]1[C@H](CO)[C@H]2Cn3c(cccc3=O)[C@@H]1N2c1nc(-c2ccc(Cl)cc2)c(-c2ccccc2)s1	> 100
CN(C)CCNC(=O)[C@H]1[C@H](CO)[C@H]2Cn3c(cccc3=O)[C@@H]1N2c1nc(-c2ccc(Cl)cc2)c(-c2ccccc2)s1	6.6

Next, values leading:

Ki [µM]	SMILES
> 100	O=C([C@@H]1[C@@H](CO)[C@@H]2Cn3c(cccc3=O)[C@@H]2N1Cc1ccc(Cl)c(Cl)c1)N1CCC(c2ccc(F)cc2)CC1
6	O=C(NCCN1CCCCC1)[C@@H]1[C@@H](CO)[C@@H]2Cn3c(cccc3=O)[C@H]1N2c1nc(-c2ccc(Cl)cc2)c(-c2ccccc2)s1
> 100	O=C(N[C@@H]1CCN(Cc2ccccc2)C1)[C@H]1[C@H](CO)[C@H]2Cn3c(cccc3=O)[C@H]2N1CC1CCCCC1
> 100	O=C(NC1Cc2ccccc2C1)[C@H]1[C@H](CO)[C@H]2Cn3c(cccc3=O)[C@H]2N1CC1CCCCC1
> 100	O=C(NCc1ccc(Oc2ccccc2)cc1)[C@H]1[C@H](CO)[C@H]2Cn3c(cccc3=O)[C@H]2N1CC1CCCCC1
> 100	O=C([C@@H]1[C@@H](CO)[C@@H]2Cn3c(cccc3=O)[C@@H]2N1Cc1ccc(Oc2ccccc2)cc1)N1CCC(c2ccc(F)cc2)CC1
> 100	O=C([C@@H]1[C@@H](CO)[C@@H]2Cn3c(cccc3=O)[C@@H]2N1Cc1ccc(Oc2ccccc2)cc1)N1CCC(Cc2ccccc2)CC1
> 100	O=C(N[C@H]1CCN(Cc2ccccc2)C1)[C@H]1[C@H](CO)[C@H]2Cn3c(cccc3=O)[C@H]2N1CC1CCCCC1
> 100	O=C([C@@H]1[C@@H](CO)[C@@H]2Cn3c(cccc3=O)[C@@H]2N1Cc1ccc(Cl)c(Cl)c1)N1CCC(Cc2ccccc2)CC1
